Measurements of several laboratories.
Each line is one published result; the experiments were not run side by side.
D14: D14 (Arabidopsis thaliana, UniProt Q9SQR3)
AMY2: Pancreatic alpha-amylase (AMY2, Sus scrofa, UniProt P00690)

SMILES	target	test	setting	endpoint	value
CC1=C(/C=C/C(C)=C/C=O)C(C)(C)CCC1	D14	thermal stability, DSF	100 µM	ΔTm	-9.02 °C
O=C1C[C@@H](c2ccc(O)cc2)Oc2cc(O)cc(O)c21	AMY2	enzyme activity, inhibitor	50 µM	inhibition	33.3%
CC1=C(/C=C/C(C)=C/C=O)C(C)(C)C[C@H](O)C1	D14	thermal stability, DSF	50 µM	ΔTm	-3.04 °C
Cc1cc(O)c(-c2ccc([C@@H](C)CN(C)C)cc2)c2c1[nH]c(=O)c1sccc12	Ribosomal protein S6 kinase alpha-1, C-terminal kinase domain (RPS6KA1, Homo sapiens, UniProt Q15418)	enzyme activity, inhibitor	0.1 µM	inhibition	-4.95%
C1=C/COCc2cc(ccc2OCCN2CCCC2)Nc2nccc(n2)-c2cccc(c2)COC/1	MAP kinase-activated protein kinase 5 (MAPKAPK5, Homo sapiens, UniProt Q8IW41)	binding	0.1 µM	remaining binding	75%
CCCCC(=O)Nc1ccc(-c2ccc3ncn(CCC)c(=O)c3c2)cn1	Tyrosine-protein kinase Fer (FER, Homo sapiens, UniProt P16591)	binding, competition with immobilised ligand	0.5 µM	remaining binding	100%
O=c1cc(-c2ccc(O)cc2)oc2c(Br)c(O)c(Br)c(O)c12	AMY2	enzyme activity, inhibitor	50 µM, 30 min	inhibition	68.2%
CC1=CC(O/C=C2/C(=O)OC3c4ccccc4CC23)OC1=O (racemic)	D14	thermal stability, DSF	10 µM	ΔTm	-7.04 °C
O=c1c(O)c(-c2ccc(O)c(O)c2)oc2cc(O)cc(O)c12	AMY2	enzyme activity, inhibitor	50 µM	inhibition	94.1%
C#Cc1cc(-c2cc(Nc3nc(N[C@@H](C)c4ccc(F)cn4)ncc3Cl)n[nH]2)ccc1C=O	Ribosomal protein S6 kinase alpha-1 (RPS6KA1, Homo sapiens, UniProt Q15418)	enzyme activity, inhibitor	0.2 µM	inhibition	56.8%
